Screens as filed in PubChem.
The list is not random: actives were taken first. Their share in the collection is about 1.8%.
CHRM4 agonist = CHRM4 agonism in calcium assay. P08173. CHO-K1 hM4/Gqi5, Fluo-8 calcium fluorescence; vehicle 0%, full acetylcholine response 100%. activation, % at 3 µM. 360,000 compounds, 0.14% hits. AID 624127;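 active = activation above the run mean over all test wells plus 3 SD, cut at about 32% in these data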;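 note: peak over basal fluorescence ratio per well then scaled between controls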
Target sequence (P08173 whole entry, looked up): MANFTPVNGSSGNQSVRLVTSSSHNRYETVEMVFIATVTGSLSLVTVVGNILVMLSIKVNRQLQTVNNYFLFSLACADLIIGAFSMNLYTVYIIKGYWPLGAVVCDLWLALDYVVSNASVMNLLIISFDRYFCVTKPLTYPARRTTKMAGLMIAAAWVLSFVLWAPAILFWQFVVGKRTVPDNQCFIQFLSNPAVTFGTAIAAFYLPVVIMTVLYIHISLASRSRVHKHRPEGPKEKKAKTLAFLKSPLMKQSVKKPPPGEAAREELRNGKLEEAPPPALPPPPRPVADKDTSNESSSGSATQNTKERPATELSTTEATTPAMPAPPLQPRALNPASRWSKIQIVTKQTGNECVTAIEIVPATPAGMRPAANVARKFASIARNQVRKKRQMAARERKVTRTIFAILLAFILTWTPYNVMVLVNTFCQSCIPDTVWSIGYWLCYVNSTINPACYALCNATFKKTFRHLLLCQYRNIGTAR
M5 ag = CHRM5 agonism in calcium assay. CHO-K1 hM5 cells, Fluo-8 calcium fluorescence; 0% DMSO wells, 100% maximal acetylcholine response. 360,000 compounds, 0.19% hits. activation, % at 3 µM. P08912. AID 624037;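 active = activation above the run's mean over test compounds plus 3 SD, cut at about 23% in these data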;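 note: signal is peak over basal fluorescence ratio across the kinetic read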
M4 antag = blocks acetylcholine activation of human M4 receptor. 360,000 compounds, 0.73% hits. AID 624125. P08173. CHO-hM4 cells, ACh EC80, Fluo-8 calcium fluorescence. inhibition, % at 3 µM;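 active = inhibition above its plate's cutoff, the mean inhibition of sample wells plus 3 SD, cut at about 27% in these data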
M5 antag = antagonists of human muscarinic M5 receptor (CHRM5); P08912; CHO-hM5 cells, Fluo-8 calcium fluorescence, ACh EC80; inhibition, % at 3 µM; 360,000 compounds, 0.59% hits;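 active = inhibition above a per-plate cutoff, the mean of that plate's test compounds plus 3 SD, cut at about 27% in these data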
M4 PAM = potentiates acetylcholine response at human M4 receptor; 360,000 compounds, 0.4% hits; P08173; AID 624126; CHO-K1 hM4/Gqi5, Fluo-8 calcium fluorescence, ACh EC20; 0% = ACh EC20, 100% = maximal ACh; activation, % at 3 µM;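 active = activation above its plate's cutoff, the mean activation of sample wells plus 3 SD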
M5 PAM = positive allosteric modulators of human muscarinic M5 receptor | CHO-K1 hM5, Fluo-8 calcium, ACh EC20 PAM; 0% = ACh EC20, 100% = ACh EC100 | activation, % at 3 µM | AID 624038 | 360,000 compounds, 0.3% hits | P08912;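 active = activation above the run cutoff, the mean activation of all test compounds plus 3 SD, cut at about 18% in these data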
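Measured by: Fluo-8 calcium fluorescence; material: human M5 receptor in CHO-K1 cells; schedule: Post-acetylcholine fluorescence recording 140 s; benchmarks: low control EC20 acetylcholine (0%), high control EC100 acetylcholine (100%); read-out: Max/basal fluorescence ratio as % of EC20–EC100 ACh window; compound: single dose, 3 µM nominal final test concentration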
Of the large screens only hits and unclear results are named; the others gave an inactive call.

Cc1ccccc1CN1C(=O)Nc2ccccc2C(=O)N1C(C)(C)C	M5 PAM 50
Cc1ccc(Cn2nnc3c(=O)[nH]c(C4CCN(S(=O)(=O)c5ccc(F)cc5)CC4)nc32)cc1	M4 antag 32
O=C(Nc1cccc(S(=O)(=O)N2CCCCC2)c1)c1ccccc1NS(=O)(=O)c1ccc(F)cc1	M5 antag 41
Cc1csc(=O)n1CCC(=O)OCC(=O)c1ccc(Br)cc1	none
NC(=O)c1ccsc1NC(=O)COC(=O)/C=C/c1ccccc1[N+](=O)[O-]	M4 antag 31
CCCCS(=O)(=O)/C=C\C1C2C=CC(C2)C1S(=O)(=O)CCCC (configuration not stated)	none
COc1cccc(S(=O)(=O)NC2CCN(C#N)C2)c1 (configuration not stated)	none
CCN(CC)C(=O)c1ccc(COc2ccc(Cl)c(C)c2)o1	M5 antag 31
COc1ccc(NC(=O)C2CCCN(CCCc3ccccc3)C2)cc1OCC(C)C (configuration not stated)	M4 antag 29
CC(=O)c1cccc(NC(=O)Nc2ccc3c(c2)N(C)C(=O)CS3)c1	M5 antag 30
O=C(NCc1ccco1)c1nnc(Cc2ccc(F)cc2)o1	none
Cc1cc(C)cc(OC(C)C(=O)Nc2ccc(S(=O)(=O)Nc3cc(C)nc(C)n3)cc2)c1 (configuration not stated)	none
Cc1cccc(-n2cnc3sc(C)c(C)c3c2=O)c1	M5 antag 35.0
CN(C)CCNC(=O)c1cccc(S(=O)(=O)Nc2ccc(F)cc2)c1	none
COC(=O)c1cccc(NC(=S)NCc2ccc(Cl)cc2)c1	none
CC1CCC(NC(=O)Cn2c(=O)oc3ccccc32)CC1 (configuration not stated)	none
Cc1ccc(CNc2ncnc3cc(Cl)ccc23)cc1	M5 antag 35
CCOC(=O)[C@@H]1CSCCS(=O)(=O)N1	none
CCc1cc(S(=O)(=O)N2CCN(C(=O)c3ccco3)CC2)ccc1OC	none
CCN(CC)CCCn1c(C)cc2c(c1=O)C(c1cc(OC)c(OC)cc1OC)C(C#N)=C(N)O2 (configuration not stated)	M4 antag 30.2
COc1ccc(OC)c(S(=O)(=O)N2CCCC(C)C2)c1 (configuration not stated)	M4 PAM 28
CCCOc1ccc(C(C(=O)OCCN(CC)CC)c2ccccc2)cc1 (configuration not stated)	M5 antag 55
O=C(Nc1ccccc1Cl)c1cc(S(=O)(=O)N2CCOCC2)cs1	none
CCn1cc(/C=C(\NC(=O)c2ccccc2F)C(=O)NCCN2CCOCC2)c2ccccc21	none
O=C(OCCN1CCCCC1)c1ccccc1Br	none
Clc1ccc(C(CCN2CCCC2)Cc2ccccc2)cc1 (configuration not stated)	M4 antag 32
O=C(NCC1CCCO1)c1ccc(-c2ccccc2Cl)o1 (configuration not stated)	none
COc1ccc(-c2cn3cccnc3n2)cc1NS(=O)(=O)c1ccccc1	none
O=C(NCC(=O)N(CC1CCCO1)C(C(=O)NC1CCCC1)c1cccnc1)c1ccco1 (configuration not stated)	M5 PAM 23.1
CC(C)CC(=NNC(=O)c1ccncc1)c1cc(Cl)ccc1O	CHRM4 agonist 40, M5 ag 38
Cc1csc2ncnc(N3CCN(C(=S)Nc4ccc(C(F)(F)F)cc4)CC3)c12	none
CCOCCCNc1ncnc2c1[nH]c1ccccc12	none
CN(C)CCCOC(=O)c1ccccc1Cl	none
CCSc1nc2cc(S(=O)(=O)N3CCOCC3)ccc2o1	none
COc1ccccc1N1CC(C(=O)OCC(=O)c2c(N)n(C)c(=O)n(C)c2=O)CC1=O (configuration not stated)	none
CN(C)c1ccc(/C=C/C(=O)c2ccc3c(c2)OCO3)cc1	CHRM4 agonist 120.8, M5 ag 75.9, M4 antag 26.8
CCOC(=O)c1c(NC(=O)CSc2nnc(-c3cccnc3)n2Cc2ccco2)sc(C)c1C	M5 PAM 18.7
Cc1c(C(c2cc3c(cc2Br)OCO3)c2c(C)n(C)n(-c3ccccc3)c2=O)c(=O)n(-c2ccccc2)n1C	M4 antag 44
CCCCCC[n+]1ccccc1/C=C/c1ccc(N(C)C)cc1	CHRM4 agonist 32.5, M5 ag 42.5, M4 antag 49.4, M5 antag 63.5
CN1C2CCC1CC(OC(=O)c1c[nH]c3ccccc13)C2 (configuration not stated)	none
CC(C)C[C@H]1CN=C(Nc2ccccc2)N1CCc1cccc(F)c1	CHRM4 agonist 126, M5 ag 74, M4 antag 62, M5 antag 38
CCCCNS(=O)(=O)c1ccc(NC(=O)Cc2ccccc2[N+](=O)[O-])cc1	none
CCN(CC)C1=NC=CC(c2ccccc2)=CC1C (configuration not stated)	M4 antag 39.1
O=C(NCCC1=CCCCC1)C(=O)NCc1ccncc1	M4 PAM 21
Cc1cc(C)nc(/N=C(\N)Nc2ccc(SC(F)F)cc2)n1	CHRM4 agonist 96, M5 ag 35, M4 antag 55
Cc1ccc(-n2cccc2/C=C2/C(=N)N3C(=NC2=O)SN=C3S(C)(=O)=O)cc1Cl	M4 antag 30.9, M5 antag 28.1, M5 PAM 19.4
CCOC(=O)c1[nH]c2ccc(OC)cc2c1C	M5 antag 32
CC(NS(=O)(=O)c1ccc(F)cc1)C(c1cccs1)N1CCOCC1 (configuration not stated)	M4 antag 54.1
O=C(NNC(=O)c1ccc2c(=O)n3c(nc2c1)CCC3)c1cccc(Cl)c1	none
OC(CCN1CCCCC1)c1ccc(-c2ccccc2)cc1 (configuration not stated)	none
CN1CCN(C(=O)/C(=C/c2ccccc2)c2ccccc2)CC1	M4 antag 53.5, M5 antag 27.6
COc1ccc(CN2CCCC(C(=O)c3ccc(SC)cc3)C2)cc1Cn1cccn1 (configuration not stated)	M4 antag 37.2
CNC(=O)C1CCN(S(=O)(=O)c2c(C)noc2/C=C/c2ccc(C)cc2)CC1	none
Cc1ccc2nc(C)c(CN3CCN(c4ccc([N+](=O)[O-])cc4Cl)CC3)n2c1	M4 antag 26, M5 antag 38
CCc1ccc(NC(=S)N2CCN(S(=O)(=O)c3ccccc3)CC2)cc1	none
